Measured values published in ChEMBL document CHEMBL1140161, “Structure-activity relationships in 1,4-benzodioxan-related compounds. 9. From 1,4-benzodioxane to 1,4-dioxane ring as a promising template of novel alpha1D-adrenoreceptor antagonists, 5-HT1A full agonists, and cytotoxic agents” (J Med Chem, 2008).

How the values were obtained:
[1] = biological target: T1, Alpha-1B adrenergic receptor (Homo sapiens, UniProt P35368); experiment: Displacement of [3H]prazosin from human cloned Alpha-1B adrenoceptor expressed in CHO cells; type: cell-based
T1 sequence (P35368 whole entry): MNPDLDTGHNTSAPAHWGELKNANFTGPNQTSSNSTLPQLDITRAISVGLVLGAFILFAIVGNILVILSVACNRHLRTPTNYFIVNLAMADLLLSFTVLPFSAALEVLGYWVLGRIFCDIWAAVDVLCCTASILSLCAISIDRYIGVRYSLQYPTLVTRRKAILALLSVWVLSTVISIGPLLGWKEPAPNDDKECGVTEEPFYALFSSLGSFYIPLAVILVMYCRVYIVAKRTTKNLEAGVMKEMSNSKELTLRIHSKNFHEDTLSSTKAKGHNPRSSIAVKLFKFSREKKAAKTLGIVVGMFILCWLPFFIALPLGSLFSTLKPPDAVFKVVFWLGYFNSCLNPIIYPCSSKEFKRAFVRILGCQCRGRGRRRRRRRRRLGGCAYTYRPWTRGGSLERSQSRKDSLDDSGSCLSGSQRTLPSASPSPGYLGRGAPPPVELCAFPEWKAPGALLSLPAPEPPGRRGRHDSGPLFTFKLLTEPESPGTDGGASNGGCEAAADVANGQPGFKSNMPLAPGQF
Summary of the method: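 [3H]prazosin binding to cloned human α1-adrenoceptor subtypes expressed in CHO cell membranes. Affinity reported as pKi for each subtype.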

[2] = biological target: T2, 5-hydroxytryptamine receptor 1A (Homo sapiens) (UniProt P08908); experiment: Agonist activity at human cloned 5HT1A receptor expressed in HeLa cell membrane assessed as stimulation of [35S]GTPgammaS binding relative to 5-hydroxytryptamine; type: functional, cell membranes
T2 sequence (whole entry): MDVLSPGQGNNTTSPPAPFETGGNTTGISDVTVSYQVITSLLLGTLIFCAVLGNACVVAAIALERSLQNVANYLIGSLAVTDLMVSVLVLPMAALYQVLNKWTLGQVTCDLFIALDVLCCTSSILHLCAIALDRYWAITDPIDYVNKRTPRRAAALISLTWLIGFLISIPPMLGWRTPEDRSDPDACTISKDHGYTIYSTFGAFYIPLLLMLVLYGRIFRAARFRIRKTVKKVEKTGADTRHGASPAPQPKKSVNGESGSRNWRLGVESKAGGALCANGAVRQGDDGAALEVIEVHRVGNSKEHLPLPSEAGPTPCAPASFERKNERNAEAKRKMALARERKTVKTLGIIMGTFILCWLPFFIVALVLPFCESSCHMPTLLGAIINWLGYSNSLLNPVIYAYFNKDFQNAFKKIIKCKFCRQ
Summary of the method: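 Activation measured as [35S]GTPγS binding in membranes from HeLa cells expressing cloned human 5-HT1A receptor. pD2 is the negative log of agonist concentration giving 50% of maximal stimulation, from two to three experiments agreeing within 20%. Efficacy is given relative to 5-HT.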

[3] = system: PC-3; experiment: Cytotoxicity against human PC3 cells after 48 hrs by SRB assay; type: functional; conditions: PC-3, 48 h; for CC50: read-out: LC50 (the source's name)
Summary of the method: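 PC-3 human prostate cancer cells. Growth measured by sulforhodamine B staining following the NCI protocol. […] Values are means of quadruplicate determinations ± standard error (n = 5).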

[4] = biological target: T3, Alpha-1B adrenergic receptor (Rattus norvegicus) (UniProt P15823); experiment: Antagonist activity at alpha1B adrenoceptor in Wistar rat spleen assessed as inhibition of (-)-phenylephrine-induced contraction after 30 mins; type: functional, tissue-based
T3 sequence (whole entry): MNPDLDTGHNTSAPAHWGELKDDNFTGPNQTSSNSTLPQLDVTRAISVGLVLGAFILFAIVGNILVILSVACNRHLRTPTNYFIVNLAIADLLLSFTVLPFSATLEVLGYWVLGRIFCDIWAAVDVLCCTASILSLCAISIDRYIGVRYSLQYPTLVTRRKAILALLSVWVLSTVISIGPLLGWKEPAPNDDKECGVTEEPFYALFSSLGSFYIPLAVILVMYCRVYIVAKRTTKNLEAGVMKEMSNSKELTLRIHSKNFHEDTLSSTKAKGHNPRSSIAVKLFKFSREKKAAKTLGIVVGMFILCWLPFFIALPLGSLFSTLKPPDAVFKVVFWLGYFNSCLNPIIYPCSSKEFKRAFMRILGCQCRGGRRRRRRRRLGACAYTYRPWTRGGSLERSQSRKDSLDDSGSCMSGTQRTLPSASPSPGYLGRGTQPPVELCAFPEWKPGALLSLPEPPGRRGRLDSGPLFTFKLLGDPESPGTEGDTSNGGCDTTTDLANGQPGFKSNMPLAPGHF

[5] = biological target: T2, 5-hydroxytryptamine receptor 1A (Homo sapiens); experiment: Agonist activity at human cloned 5HT1A receptor expressed in human HeLa cell membrane assessed as stimulation of [35S]GTPgammaS binding; type: functional, cell membranes
Summary of the method: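 Membranes from HeLa cells expressing cloned human 5-HT1A receptor; agonist-stimulated [35S]GTPγS binding measured. pD2 is the negative log of the agonist concentration giving 50% of maximal [35S]GTPγS binding stimulation; values from two to three experiments.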

[6] = biological target: T4, Alpha-1A adrenergic receptor (Rattus norvegicus) (UniProt P43140); experiment: Antagonist activity at alpha1A adrenoceptor in Wistar rat prostatic vas deferens assessed as inhibition of (-)-noradrenaline-induced contraction after 30 mins; type: functional, tissue-based
T4 sequence (whole entry): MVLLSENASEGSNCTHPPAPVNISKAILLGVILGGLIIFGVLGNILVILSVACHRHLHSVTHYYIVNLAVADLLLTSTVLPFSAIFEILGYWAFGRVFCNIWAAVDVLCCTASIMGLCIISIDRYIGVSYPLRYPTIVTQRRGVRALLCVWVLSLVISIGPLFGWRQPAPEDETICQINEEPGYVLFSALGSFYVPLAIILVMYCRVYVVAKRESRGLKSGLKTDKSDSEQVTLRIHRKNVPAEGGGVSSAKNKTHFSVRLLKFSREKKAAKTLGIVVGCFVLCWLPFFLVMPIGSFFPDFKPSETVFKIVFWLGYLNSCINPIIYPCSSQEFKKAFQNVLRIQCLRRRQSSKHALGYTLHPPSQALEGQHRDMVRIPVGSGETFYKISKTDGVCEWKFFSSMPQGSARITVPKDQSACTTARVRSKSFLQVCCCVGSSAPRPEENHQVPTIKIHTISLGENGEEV

[7] = biological target: T5, Alpha-1D adrenergic receptor (Rattus norvegicus) (UniProt P23944); experiment: Antagonist activity at Alpha-1D adrenoceptor in Wistar rat thoracic aorta assessed as inhibition of (-)-noradrenaline-induced contraction after 30 mins; type: functional, tissue-based
T5 sequence (whole entry): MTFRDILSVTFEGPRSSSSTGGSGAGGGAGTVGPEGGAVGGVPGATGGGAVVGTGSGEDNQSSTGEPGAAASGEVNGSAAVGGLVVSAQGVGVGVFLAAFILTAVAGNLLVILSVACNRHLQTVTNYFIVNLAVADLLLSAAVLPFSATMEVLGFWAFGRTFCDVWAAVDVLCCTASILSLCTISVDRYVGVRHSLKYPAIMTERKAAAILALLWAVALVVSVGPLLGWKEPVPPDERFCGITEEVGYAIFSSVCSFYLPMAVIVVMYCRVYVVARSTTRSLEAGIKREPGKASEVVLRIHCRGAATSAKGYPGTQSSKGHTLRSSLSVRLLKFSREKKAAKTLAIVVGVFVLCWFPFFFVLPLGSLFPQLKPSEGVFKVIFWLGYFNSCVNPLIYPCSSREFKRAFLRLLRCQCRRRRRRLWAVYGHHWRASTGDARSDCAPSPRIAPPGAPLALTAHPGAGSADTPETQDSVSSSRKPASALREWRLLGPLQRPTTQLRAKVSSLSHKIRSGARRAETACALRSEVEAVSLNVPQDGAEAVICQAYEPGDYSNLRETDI

## CCCN(CCC)C1CCc2cccc(O)c2C1 (configuration not stated) [8-OH-DPAT]
[1]
  Ki: > 1 µM
[2]
  %max: 100

## COc1cc2nc(N3CCN(C(=O)C4COc5ccccc5O4)CC3)nc(N)c2cc1OC (configuration not stated) [DOXAZOSIN]
[3]
  GI50: 26.9 µM
  TGI: 49 µM
  CC50: 75.8 µM

## COc1ccccc1N1CCN(CCN2C(=O)CC3(CCCC3)CC2=O)CC1
[4]
  pKb: 7.48
[5]
  pD2: 9.27
[2]
  %max: 26

## NCCc1c[nH]c2ccc(C(N)=O)cc12
[5]
  pD2: 8.45
[2]
  %max: 96

## COc1cccc(OC)c1OCCNCC1COc2ccccc2O1 (configuration not stated)
[6]
  pKb: 9.51
[4]
  pKb: 8.16
[7]
  pKb: 8.8
[3]
  GI50: 64.6 µM
  TGI: 199 µM
  CC50: > 200 µM

## NCCc1c[nH]c2ccc(O)cc12
[5]
  pD2: 7.3
